Experimental data from ChEMBL document CHEMBL2424641, “Synthesis and evaluation of novel radioligands for positron emission tomography imaging of the orexin-2 receptor” (J Med Chem, 2013).

How the values were obtained:
[1] = biological target: T1, Orexin receptor type 2 (Homo sapiens, UniProt O43614); experiment: Displacement of [125I]-orexin-A from human OX2 receptor expressed in CHO cells after 30 mins by liquid scintillation counting analysis; assay type: cell-based
T1 sequence (O43614 whole entry): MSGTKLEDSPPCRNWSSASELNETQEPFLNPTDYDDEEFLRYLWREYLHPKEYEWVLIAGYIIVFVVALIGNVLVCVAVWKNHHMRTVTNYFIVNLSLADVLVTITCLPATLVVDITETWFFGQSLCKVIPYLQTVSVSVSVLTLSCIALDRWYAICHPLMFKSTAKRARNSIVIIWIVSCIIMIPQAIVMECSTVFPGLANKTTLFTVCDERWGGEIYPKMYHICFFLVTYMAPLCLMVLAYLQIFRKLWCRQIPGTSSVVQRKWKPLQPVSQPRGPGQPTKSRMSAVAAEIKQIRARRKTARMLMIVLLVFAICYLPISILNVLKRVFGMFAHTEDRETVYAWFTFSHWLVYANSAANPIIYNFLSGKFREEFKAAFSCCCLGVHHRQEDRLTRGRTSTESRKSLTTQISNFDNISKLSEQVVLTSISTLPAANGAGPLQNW
Procedure, shortened: (§1)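 CHO membranes expressing human OX1R or OX2R (5 μg protein) incubated 30 min at rt with compound and [125I]-orexin A (2 nM stock) in HEPES buffer pH 7.5 with MgCl2, CaCl2, BSA. Nonspecific binding with 10 μM orexin A. Wells washed with HEPES/525 mM NaCl and DPM counted. % inhibition from test, control and nonspecific counts; mean of three wells.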

[2] = Flux ratio of permeability from apical to basolateral to basolateral to apical side in pig LLC cells expressing MDR1 after 2 hrs; assay type: ADME, cell-based, Sus scrofa
Procedure, shortened: (§2)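 LLC-PK1 and LLC-MDR1 monolayers, 5 days post-seeding, preincubated 2 h at 37 °C in HBSS/10 mM HEPES. Compound added apically or basally, 2 h at 37 °C; opposite side assayed by LC-MS. Papp = Q/t/C0/A; FR = Papp(b→a)/Papp(a→b); corrected FR = FR(LLC-MDR1)/FR(LLC-PK1).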

[3] = Ratio of flux ratio in pig LLC cells expressing MDR1 to flux ratio on pig LLC-PK1 cells; assay type: ADME, cell-based, Sus scrofa; procedure, shortened: as §2
[4] = test system: LLC-PK1; experiment: Flux ratio of permeability from apical to basolateral to basolateral to apical side in pig LLC-PK1 cells after 2 hrs; assay type: ADME, cell-based, Sus scrofa; conditions: llc-pk1, 2 h; procedure, shortened: as §2
[5] = biological target: T2, Orexin/Hypocretin receptor type 1 (Homo sapiens, UniProt O43613); experiment: Displacement of [125I]-orexin-A from human OX1 receptor expressed in CHO cells after 30 mins by liquid scintillation counting analysis; assay type: cell-based; procedure, shortened: as §1
T2 sequence (O43613 whole entry): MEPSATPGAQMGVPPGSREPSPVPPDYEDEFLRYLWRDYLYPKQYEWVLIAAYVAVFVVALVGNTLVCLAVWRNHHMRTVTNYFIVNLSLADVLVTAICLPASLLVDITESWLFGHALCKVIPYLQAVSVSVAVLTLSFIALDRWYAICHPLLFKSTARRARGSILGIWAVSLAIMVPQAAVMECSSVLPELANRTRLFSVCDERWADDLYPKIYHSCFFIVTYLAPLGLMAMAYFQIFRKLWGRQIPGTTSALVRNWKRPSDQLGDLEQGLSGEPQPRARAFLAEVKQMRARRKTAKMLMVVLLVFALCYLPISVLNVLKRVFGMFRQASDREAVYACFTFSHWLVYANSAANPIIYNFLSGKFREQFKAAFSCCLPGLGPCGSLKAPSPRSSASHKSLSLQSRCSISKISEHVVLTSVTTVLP

[6] = Metabolic stability in P-gp-knockout rat plasma assessed as unmetabolized drug level at 330 MBq after 30 min by HPLC chromatogram analysis; assay type: ADME, cell-free; conditions: read-out: Stability
Procedure, shortened: (§3)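 Mdr1a-knockout rat (450 g) given [11C] tracer 330 MBq iv and decapitated at 30 min. Plasma deproteinised with MeCN; half-brain homogenised in 50% aqueous MeCN and deproteinised. Supernatants run on C18 radio-HPLC (MeCN/H2O/TEA 5/5/0.01, 1.5 mL/min). Parent % = parent peak area/total peak area × 100, decay corrected; n = 1.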

[7] = test system: Brain; experiment: Ex vivo drug uptake in P-gp-knockout rat brain assessed as retention time at 330 MBq after 30 min by HPLC chromatogram analysis; assay type: ADME, tissue-based; conditions: 0.5 h; procedure, shortened: as §3
[8] = test system: Hippocampus; experiment: Drug uptake in P-gp-knockout rat hippocampus at 78.7 to 189.8 MBq, iv after 90 mins by PET analysis; assay type: ADME, organism-based; conditions: in vivo, 1.5 h
Procedure, shortened: (§4)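 Male Mdr1a-knockout rats (410−500 g) under 1.5% isoflurane at 37 °C; [11C] tracer 78.7−189.8 MBq by tail vein. 90 min list-mode microPET scan with filtered back-projection; ROIs drawn on MRI template; decay-corrected %ID/mL, n = 3. Blocking: unlabeled compound 10 mg/kg po in 5% DMSO/10% cremophor in 10 mM HCl, given 1 h before tracer.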

[9] = test system: Cerebellum; experiment: Drug uptake in P-gp-knockout rat cerebellum at 78.7 to 189.8 MBq, iv after 90 mins by PET analysis in presence of 10 mg/kg, po unlabeled compound; assay type: ADME, organism-based; set-up: dose 10 mg/kg, route oral; conditions: in vivo, 1.5 h; procedure, shortened: as §4
[10] = test system: Hippocampus; experiment: Drug uptake in P-gp-knockout rat hippocampus at 78.7 to 189.8 MBq, iv after 90 mins by PET analysis in presence of 10 mg/kg, po unlabeled compound; assay type: ADME, organism-based; set-up: dose 10 mg/kg, route oral; conditions: in vivo, 1.5 h; procedure, shortened: as §4
[11] = Drug uptake in P-gp-knockout rat neocortex at 78.7 to 189.8 MBq, iv after 90 mins by PET analysis; assay type: ADME, organism-based; conditions: in vivo, 1.5 h; procedure, shortened: as §4
[12] = test system: Brain; experiment: Ex vivo drug metabolism in P-gp-knockout rat brain assessed as retention time at 330 MBq after 30 min by HPLC chromatogram analysis; assay type: ADME, tissue-based; conditions: 0.5 h; procedure, shortened: as §3
[13] = test system: Hippocampus; experiment: Drug uptake in rhesus monkey hippocampus at 115.5 MBq, iv after >30 seconds by PET analysis; assay type: ADME, organism-based, Macaca mulatta; conditions: in vivo
Procedure, shortened: (§5)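 A single rhesus monkey, thiamylal induction then 1.5% isoflurane; 90 min 3D dynamic PET after transmission scan; [11C] tracer bolus via crural vein (115.5 MBq at baseline; 87.7 MBq after tariquidar 8 mg/kg iv over 10 min, 0.25 h before). ROIs on individual MRI; decay-corrected %SUV.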

[14] = Metabolic stability in P-gp-knockout rat brain assessed as unmetabolized drug level at 330 MBq after 30 min by HPLC chromatogram analysis; assay type: ADME, tissue-based; conditions: read-out: Stability; procedure, shortened: as §3
[15] = Drug uptake in rhesus monkey neocortex at 115.5 MBq, iv after >30 seconds by PET analysis; assay type: ADME, organism-based, Macaca mulatta; conditions: in vivo; procedure, shortened: as §5
[16] = Drug uptake in rhesus monkey cerebellum at 115.5 MBq, iv after >30 seconds by PET analysis; assay type: ADME, organism-based, Macaca mulatta; conditions: in vivo; procedure, shortened: as §5
[17] = Drug uptake in P-gp-knockout rat neocortex at 78.7 to 189.8 MBq, iv after 90 mins by PET analysis in presence of 10 mg/kg, po unlabeled compound; assay type: ADME, organism-based; set-up: dose 10 mg/kg, route oral; conditions: in vivo, 1.5 h; procedure, shortened: as §4
[18] = Drug uptake in rhesus monkey cerebellum at 115.5 MBq, iv after 30 seconds by PET analysis; assay type: ADME, organism-based, Macaca mulatta; conditions: in vivo, 0.5 min; procedure, shortened: as §5
[19] = test system: Hippocampus; experiment: Drug uptake in rhesus monkey hippocampus at 115.5 MBq, iv after 30 seconds by PET analysis; assay type: ADME, organism-based, Macaca mulatta; conditions: in vivo, 0.5 min; procedure, shortened: as §5
[20] = test system: Brain; experiment: Drug uptake in rhesus monkey brain at 115.5 MBq, iv by PET analysis in presence of tariquidar; assay type: ADME, organism-based, Macaca mulatta; conditions: in vivo
[21] = Octanol-phosphate buffer partition coefficient, log D of the compound at pH 7.4 by Shake flask method; assay type: physicochemical
Procedure, shortened: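 [11C]-labelled compound (about 200 000 cpm) in n-octanol and 0.1 M PBS pH 7.4, vortexed 3 min at rt and centrifuged; weighed aliquots of each phase γ-counted, with the organic layer repartitioned until stable. log D = log(cpm/g octanol ÷ cpm/g PBS); triplicate.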

[22] = test system: Thalamus; experiment: Drug uptake in P-gp-knockout rat thalamus at 78.7 to 189.8 MBq, iv after 90 mins by PET analysis; assay type: ADME, organism-based; conditions: in vivo, 1.5 h; procedure, shortened: as §4
[23] = Drug uptake in rhesus monkey neocortex at 115.5 MBq, iv after 30 seconds by PET analysis; assay type: ADME, organism-based, Macaca mulatta; conditions: in vivo, 0.5 min; procedure, shortened: as §5
[24] = test system: Thalamus; experiment: Drug uptake in P-gp-knockout rat thalamus at 78.7 to 189.8 MBq, iv after 90 mins by PET analysis in presence of 10 mg/kg, po unlabeled compound; assay type: ADME, organism-based; set-up: dose 10 mg/kg, route oral; conditions: in vivo, 1.5 h; procedure, shortened: as §4

SMILES: COCc1nc(C)ncc1OC[C@@]1(c2ccccc2)C[C@H]1C(=O)Nc1ccc(F)cn1
- Ki [1]: 1 nM
- Ratio [2]: 1.97
- Ratio [3]: 2.03
- Ratio [4]: 0.97
- Ki [5]: 9 nM

SMILES: Cc1ncc(OC[C@@]2(c3cccc(F)c3)C[C@H]2C(=O)Nc2ccc(F)cn2)c(CO[11CH3])n1
- remaining at 0.5 h [6]: 12%
- Retention_time [7]: 5.2 min
- Drug uptake [8]: Active
- Drug uptake [9]: Not Active
- Drug uptake [10]: Not Active
- Drug uptake [11]: Active
- Retention_time [12]: 2 min
- Drug uptake [13]: Not Active
- remaining at 0.5 h [14]: 54%
- Drug uptake [15]: Not Active
- Drug uptake [16]: Not Active
- Drug uptake [17]: Not Active
- Drug uptake [18]: Active
- Drug uptake [19]: Active
- Drug uptake [20]: Active
- logD [21]: 2.97
- Drug uptake [22]: Active
- Drug uptake [23]: Active
- Drug uptake [24]: Active
